From PubChem BioAssay
An excerpt weighted towards active compounds, which were near 9.6% of everything screened.
L major viab: reduces viability of Leishmania major promastigotes; 200,000 compounds, 9% hits; resazurin fluorescence viability; inhibition, % at 10 µM; in the data active = inhibition above about 50%;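 also: promastigotes grown with compound for 44 hours at 28 °C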
MT stabilize HCS: microtubule stabilizers in HeLa cells; % tubulin-high responders, % at 10 µM; HeLa tubulin immunostaining HCS, 24 h; share of cells brighter than vehicle mean+2SD; 200,000 compounds, 0.83% hits;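 active = plate Z-score above 3 for both tubulin-high and condensed-nucleus cell shares, with cell loss under 80%, at 10 µM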;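 also: anti alpha tubulin signal scored within the nucleus-defined area of each cell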
APP transl inh: APP translation inhibition; SH-SY5Y APP 5'UTR-luciferase reporter, luminescence; inhibition, % at 2 µM; 190,000 compounds, 0.82% hits;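 active = inhibition above a set limit, derived from the sample mean plus 3 SD, cut at about 45% in these data; inconclusive = one replicate passes the limit while the other fails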
BaF3 parental: counter-screen for JAK2V617F inhibitors: parental Ba/F3 viability inhibitors. CellTiter-Glo ATP luminescence. 220,000 compounds, 1.1% hits. AID 1486. inhibition, % at 5.6 µM;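 active = inhibition above a per-campaign cutoff, the mean inhibition of all tested compounds plus 3 SD, cut at about 27% in these data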
b-catenin transl: alters nuclear translocation of beta-catenin in HeLa cells; 190,000 compounds, 0.3% hits; nuclear translocation activity, % at 5 µM; immunofluorescence imaging;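 active = nuclear translocation activity above 50% at 5 µM, with a well cell count of 50 or more; inconclusive = wells under 50 cells across six images, flagged as toxic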;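 also: per-cell ratio of nuclear to cytoplasmic median beta-catenin stain intensity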
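System: Human HeLa cells, endogenous beta-catenin | Compound dosing: 5 µM primary, 0.02–20 µM confirmation | Timing: 24 h compound exposure at 37°C, 5% CO2 | Measured by: Fluorescence imaging of beta-catenin antibody stain plus DAPI | Read-out basis: % activation of per-cell nuclear versus cytoplasmic median beta-catenin signal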
Ba/F3 V617F tox: reduce viability of Ba/F3 cells dependent on JAK2V617F; inhibition, % at 5.6 µM; Ba/F3 EpoR-JAK2V617F viability, ATP luminescence; 220,000 compounds, 1.1% hits;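 active = inhibition above the campaign mean plus 3 SD over all tested compounds, cut at about 24% in these data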;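 also: cytokine-independent growth of Ba/F3 cells driven by EpoR plus mutant JAK2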
Hits are given with their value; – = inactive; ? = inconclusive; · = not tested or not shown.

SMILES	L major viab	MT stabilize HCS	APP transl inh	BaF3 parental	b-catenin transl	Ba/F3 V617F tox
CCOc1ccc(N(C(=O)C2CCCO2)C2C=CS(=O)(=O)C2)cc1 (stereo not drawn)	–	–	–	–	–	–
COc1cc(CNCCCCO)ccc1OCc1ccccc1F	83	–	–	–	–	–
C/C(=N\Nc1ccccn1)c1ccc(S(=O)(=O)NCc2ccco2)cc1	–	–	–	–	–	–
CN(CCNC(=O)c1cc2c(=O)n(C)c3ccccc3c2n1C)Cc1ccccc1	69	–	–	–	–	–
CCn1cc(C(=O)OCC(=O)OC2CC(C)CCC2C(C)C)c(=O)c2ccc(C)nc21 (stereo not drawn)	79	–	–	–	–	–
Cc1onc(-c2c(F)cccc2Cl)c1C(=O)ONC(=O)c1ccco1	·	·	·	–	–	–
Cc1cc(NCCCN(C)C)n2nc(-c3cccs3)cc2n1	77	–	–	–	–	–
O=C(CNC(=S)N(CCCN1CCOCC1)Cc1cccs1)NC1CCCC1	–	–	–	–	–	–
O=C(Nc1nc2ccccc2n1Cc1ccc(Cl)cc1)c1ccco1	–	–	–	–	–	–
O=S(=O)(c1ccc(Cl)c(Cl)c1)c1snnc1-c1ccccc1	99.5	–	95.4	41.6	–	57.7
O=C(N/N=C/c1ccccc1O)c1cccc(C(F)(F)F)c1	98	–	54	–	–	–
CCCN1C2=C(C(=O)CC(C)(C)C2)C(c2ccc(F)cc2)C2=C1c1ccccc1C2=O (stereo not drawn)	71.8	–	–	–	–	–
CSCCC(NS(=O)(=O)c1ccc(Cl)cc1)C(=O)OCc1c(Cl)cccc1Cl (stereo not drawn)	99.3	–	–	–	–	–
CCn1c(SCC(=O)NC2CCCc3ccccc32)nnc1-c1cccs1 (stereo not drawn)	56.5	–	–	–	–	–
O=C(NCc1cccs1)C1CCN(S(=O)(=O)c2ccccc2F)CC1	·	·	·	–	–	–
CCOC(=O)c1cc(-c2ccncc2)nc2c1c(C)nn2-c1ccccn1	100	–	–	–	·	–
CCN1CCN(CC2CC3C=CC2C3)CC1 (stereo not drawn)	–	–	–	–	–	–
Cc1ccc(S(=O)(=O)C2C(=O)N(C)C3(C)CC2c2ccccc2O3)cc1C (stereo not drawn)	–	–	–	–	–	–
O=C(CSc1nnc(-c2ccc(Cl)cc2)n1Cc1ccco1)c1cccs1	80	–	–	–	–	–
COc1cccc(N2CCN(Cc3ccsc3)CC2)c1	–	–	·	–	–	–
O=C(CCn1c(=S)oc2ccccc21)NC1CCCCC1	·	·	·	–	–	–
Cn1cccc1/C=C1/SC(=S)N(CC(=O)O)C1=O	–	–	–	–	–	–
CCOC(=O)N1CCc2c(sc3c2C(=O)NC(c2ccccc2)N3)C1 (stereo not drawn)	–	22	–	–	134	–
COc1cc(/C=C2/C(=O)ON=C2c2ccccc2)ccc1O	88	–	–	–	–	–
O=C(Oc1cccc(/C=N/Nc2nc(Nc3ccccc3)nc(N3CCOCC3)n2)c1)c1ccco1	65	–	–	–	–	–
SMILES	L major viab	MT stabilize HCS	APP transl inh	BaF3 parental	b-catenin transl	Ba/F3 V617F tox
COc1cccc(OCCCCN2CC(C)OC(C)C2)c1 (stereo not drawn)	93	–	–	–	–	–
c1csc(-c2noc(CN3CCc4sccc4C3)n2)c1	–	·	–	–	–	–
CSCCC(=O)Nc1nc(-c2ccccn2)cs1	88	–	–	–	–	–
CC1(C)c2ccccc2-n2c1cc1oc(=O)cc(O)c1c2=O	·	·	·	–	–	–
Cc1cccc(Nc2nnc(SCC(=O)Nc3cccc(S(=O)(=O)N4CCCCC4)c3)s2)c1	–	–	–	–	–	–
COc1ccc(OCCOCCN2CCc3ccccc3C2)cc1	92.7	–	–	–	·	–
CCCC(=O)NC(c1ccc(OC)c(OC)c1)c1c(O)ccc2ccccc12 (stereo not drawn)	100	–	–	–	–	–
O=C(N/N=C1\CCCc2ccccc21)c1ccccc1[N+](=O)[O-]	99.8	–	–	–	–	–
CN1CCN(c2nc(-c3ccncc3)nc3ccccc23)CC1	100	–	–	–	·	–
COc1ccc(NCc2nc3ccccc3n2CCOc2ccccc2)cc1	86.8	–	–	–	–	–
O=C(O)c1cc(-c2c[nH]c3ccccc23)nc2cc3ccccc3cc12	·	·	·	–	–	–
CCSc1nc(C)cc(C)c1S(=O)(=O)c1ccccc1C	88	–	–	–	–	–
CCn1c(SCC(=O)Nc2ccc(N3CCOCC3)c(Cl)c2)nnc1-c1ccc(N)cc1	73	–	–	–	·	–
COc1ccc(-c2nnc(SC(C(=O)c3c[nH]c4ccccc34)c3ccccc3)n2N)cc1OC (stereo not drawn)	57	–	–	–	–	–
C(=N\Nc1nc2ccccc2[nH]1)/c1cccs1	98	–	–	–	–	–
COc1cccc(-n2cnc3sc4c(c3c2=O)CCC4)c1	–	–	–	–	–	–
Cc1ccc(-c2c[n+](CC(=O)Nc3nc(-c4ccc(F)cc4)cs3)c3n2CCC3)cc1	–	–	–	–	–	–
Nc1cc(S(=O)(=O)N2CCCCC2)ccc1Oc1ccc(Cl)cc1	–	–	–	–	–	–
CCCN(CCO)Cc1ccc(Br)cc1	–	–	–	–	–	–
Cc1ccc(CNC(=O)c2nnc(Cc3ccc(Cl)cc3)o2)cc1	·	·	·	–	–	–
O=C(C[n+]1cc(-c2ccc(Cl)cc2)n2c1CCC2)N1c2ccccc2Sc2ccccc21	80.8	–	–	–	–	–
O=C(CN1C(=O)CCC1=O)Nc1nc(-c2ccccn2)cs1	–	–	–	–	·	–
CSc1nnc(C2CCCN2)n1C (stereo not drawn)	–	–	–	–	–	–
COc1ccc(C(=O)Oc2cccc3cccnc23)cc1[N+](=O)[O-]	93	–	–	–	–	–
Cc1nn(CC(=O)OCC(=O)Nc2c(C(C)C)cccc2C(C)C)c(C)c1[N+](=O)[O-]	51	–	–	–	–	–
SMILES	L major viab	MT stabilize HCS	APP transl inh	BaF3 parental	b-catenin transl	Ba/F3 V617F tox
CCOC(=O)c1c(C)[nH]c(C)c1C(=O)COC(=O)c1cc2ccccc2cc1OC	64	–	–	–	–	–
COc1cc(CNn2cn[nH]c2=S)cc(Br)c1OCc1ccccc1F	–	–	–	–	–	–
COc1cccc(CN2CCSCC2)c1	–	–	–	–	·	–
CCC(NC(=O)C1(C)CC1(Br)Br)c1ccc(C)cc1 (stereo not drawn)	–	–	–	–	·	–
C1=CC2CC1CC2CN1CCN(c2ccccc2)CC1 (stereo not drawn)	85	–	–	–	–	–
CC(C)(C)[C@@H]1C=C(C(=O)NCc2ccccc2)O[C@H](OCc2ccc(CO)cc2)C1	96.6	–	–	–	–	–
